Results published in ChEMBL document CHEMBL1122630, “Inhibitors of inosinic acid dehydrogenase. 2-Substituted inosinic acids” (J Med Chem, 1984).

Target: T1, Inosine-5'-monophosphate dehydrogenase (Escherichia coli K-12, UniProt P0ADG7)
T1 sequence (P0ADG7 whole entry): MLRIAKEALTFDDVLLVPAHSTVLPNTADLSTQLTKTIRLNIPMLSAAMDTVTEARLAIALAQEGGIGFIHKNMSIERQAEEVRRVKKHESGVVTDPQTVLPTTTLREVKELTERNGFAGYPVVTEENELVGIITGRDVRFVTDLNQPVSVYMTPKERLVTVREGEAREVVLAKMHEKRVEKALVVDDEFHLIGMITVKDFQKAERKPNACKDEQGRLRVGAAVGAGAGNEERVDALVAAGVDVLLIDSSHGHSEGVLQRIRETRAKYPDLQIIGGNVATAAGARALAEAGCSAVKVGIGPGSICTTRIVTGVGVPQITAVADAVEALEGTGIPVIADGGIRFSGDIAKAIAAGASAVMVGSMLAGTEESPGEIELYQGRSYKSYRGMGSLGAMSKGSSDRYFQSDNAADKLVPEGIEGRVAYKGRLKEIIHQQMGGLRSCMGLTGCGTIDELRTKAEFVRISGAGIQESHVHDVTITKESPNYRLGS
Experiment: Ability to inhibit Inosine-5'-monophosphate dehydrogenase isolated from Escherichia coli
Details: read-out: I50
Summary of the method: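 Crude E. coli IMP dehydrogenase (0–40% ammonium sulfate precipitate) in 0.05 M Tris pH 8.5 with 33.4 mM KCl, 1.5 mM glutathione, 0.8 mM NAD+ and 0.002 unit enzyme, run at 25 °C. NADH rise at 340 nm gave initial rates. I50 was read graphically at 50 µM IMP, with inhibitor levels bracketing 50%; duplicates agreed within 20%. Ki came from a competitive-equation fit over 10–75 µM IMP.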

Row | SMILES | IC50
1 | CCCCCCCCCCc1nc(O)c2ncn(C3O[C@@H](COP(=O)(O)O)[C@H](O)[C@@H]3O)c2n1 (some centres undefined) | 150 µM
2 | O=P(O)(O)OC[C@@H]1OC(n2cnc3c(O)nc(-c4ccccc4)nc32)[C@@H](O)[C@H]1O (some centres undefined) | > 1000 µM
3 | O=P(O)(O)OC[C@@H]1OC(n2cnc3c(O)nc(SCc4ccccc4Cl)nc32)[C@@H](O)[C@H]1O (some centres undefined) | 72 µM
4 | O=P(O)(O)OC[C@@H]1OC(n2cnc3c(O)nc(Cc4cccnc4)nc32)[C@@H](O)[C@H]1O (some centres undefined) | 430 µM
5 | CCCCCCCCCc1nc(O)c2ncn(C3O[C@@H](COP(=O)(O)O)[C@H](O)[C@@H]3O)c2n1 (some centres undefined) | 160 µM
6 | O=P(O)(O)OC[C@@H]1OC(n2cnc3c(O)nc(/C=C/c4ccccc4)nc32)[C@@H](O)[C@H]1O (some centres undefined) | 69 µM
7 | O=[N+]([O-])c1cc(CSc2nc(O)c3ncn(C4O[C@@H](COP(=O)(O)O)[C@H](O)[C@@H]4O)c3n2)cc([N+](=O)[O-])c1 (some centres undefined) | 85 µM
8 | O=[N+]([O-])c1ccc(CSc2nc(O)c3ncn(C4O[C@@H](COP(=O)(O)O)[C@H](O)[C@@H]4O)c3n2)cc1 (some centres undefined) | 56 µM
9 | O=[N+]([O-])c1cccc(CSc2nc(O)c3ncn(C4O[C@@H](COP(=O)(O)O)[C@H](O)[C@@H]4O)c3n2)c1 (some centres undefined) | 33 µM
10 | COc1ccc(-c2nc(O)c3ncn(C4O[C@@H](COP(=O)(O)O)[C@H](O)[C@@H]4O)c3n2)cc1 (some centres undefined) | 810 µM
11 | O=P(O)(O)OC[C@@H]1OC(n2cnc3c(O)nc(-c4cccnc4)nc32)[C@@H](O)[C@H]1O (some centres undefined) | > 1000 µM
12 | O=P(O)(O)OC[C@@H]1OC(n2cnc3c(O)nc(Cc4ccccc4)nc32)[C@@H](O)[C@H]1O (some centres undefined) | 770 µM
13 | CCCCCCCCc1nc(O)c2ncn(C3O[C@@H](COP(=O)(O)O)[C@H](O)[C@@H]3O)c2n1 (some centres undefined) | 680 µM
14 | CCCCCCc1nc(O)c2ncn(C3O[C@@H](COP(=O)(O)O)[C@H](O)[C@@H]3O)c2n1 (some centres undefined) | 580 µM
15 | CCCCCCCc1nc(O)c2ncn(C3O[C@@H](COP(=O)(O)O)[C@H](O)[C@@H]3O)c2n1 (some centres undefined) | 270 µM

Target: IMP dehydrogenase (Escherichia coli)
Experiment: Ability to inhibit Inosine-5'-monophosphate dehydrogenase isolated from Escherichia coli
Details: not given

Row | Ki | SMILES
16 | 600 µM | Cc1nc(O)c2ncn(C3O[C@@H](COP(=O)(O)O)[C@H](O)[C@@H]3O)c2n1 (some centres undefined)
17 | 120 µM | O=P(O)(O)OC[C@@H]1OC(n2cnc3c(O)nc(Cl)nc32)[C@@H](O)[C@H]1O (some centres undefined)
18 | 190 µM | CCCc1nc(O)c2ncn(C3O[C@@H](COP(=O)(O)O)[C@H](O)[C@@H]3O)c2n1 (some centres undefined)
19 | 46 µM | COc1nc(O)c2ncn(C3O[C@@H](COP(=O)(O)O)[C@H](O)[C@@H]3O)c2n1 (some centres undefined)
